ChEMBL document CHEMBL4340580, “Antibacterial and Inhibitory Activities against Nitric Oxide Production of Coumaronochromones and Prenylated Isoflavones from Millettia extensa” (J Nat Prod, 2019)
Values after ≈ are worked out from the molar mass of the structure shown. Active and inactive are the calls of the source. No cut-off for these calls is given here.

Assays:
[1] = Toxicity in mouse RAW264.7 cells assessed as cell viability at 10 uM by MTT assay; assay type: cell-based; details: read-out: Activity
[2] = tested on: RAW264.7; experiment: Inhibition of LPS-induced nitric oxide production in mouse RAW264.7 cells incubated for 24 hrs by Griess reagent based assay; assay type: functional, cell-based
In short: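 RAW 264.7 cells were seeded at 5.0 × 10^5 cells/mL and held 24 h at 37 °C, 5% CO2. Medium was discarded and cells were stimulated with 1 μg/mL LPS with or without compound for 24 h at 37 °C. Supernatant was mixed 1:1 with Griess reagent for 10 min at room temperature. Absorbance was read at 570 nm against a sodium nitrite calibration curve, giving IC50.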

[3] = tested on: Pseudomonas aeruginosa; experiment: Antibacterial activity against Pseudomonas aeruginosa at >128 ug/ml by CLSI protocol based method; assay type: functional, organism-based
In short: (§1)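 Strains came from the Microbiological Resources Center, Bangkok, Thailand. Antibacterial testing followed Clinical and Laboratory Standards Institute recommendations.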

[4] = tested on: Staphylococcus aureus; experiment: Antibacterial activity against Staphylococcus aureus by CLSI protocol based method; assay type: functional; in short: as §1
[5] = tested on: Micrococcus luteus; experiment: Antibacterial activity against Micrococcus luteus by CLSI protocol based method; assay type: functional; in short: as §1
[6] = tested on: Pseudomonas aeruginosa; experiment: Antibacterial activity against Pseudomonas aeruginosa by CLSI protocol based method; assay type: functional; in short: as §1
[7] = tested on: Streptococcus mutans; experiment: Antibacterial activity against Streptococcus mutans by CLSI protocol based method; assay type: functional; in short: as §1
[8] = tested on: Escherichia coli; experiment: Antibacterial activity against Escherichia coli at >128 ug/ml by CLSI protocol based method; assay type: functional, organism-based; in short: as §1
[9] = tested on: Micrococcus luteus; experiment: Antibacterial activity against Micrococcus luteus at >128 ug/ml by CLSI protocol based method; assay type: functional, organism-based; in short: as §1
[10] = tested on: Shigella flexneri; experiment: Antibacterial activity against Shigella flexneri at >128 ug/ml by CLSI protocol based method; assay type: functional, organism-based; in short: as §1
[11] = tested on: Escherichia coli; experiment: Antibacterial activity against Escherichia coli by CLSI protocol based method; assay type: functional; in short: as §1
[12] = tested on: Streptococcus mutans; experiment: Antibacterial activity against Streptococcus mutans at >128 ug/ml by CLSI protocol based method; assay type: functional, organism-based; in short: as §1
[13] = tested on: Shigella flexneri; experiment: Antibacterial activity against Shigella flexneri by CLSI protocol based method; assay type: functional; in short: as §1
[14] = tested on: Bacillus cereus; experiment: Antibacterial activity against Bacillus cereus by CLSI protocol based method; assay type: functional; in short: as §1
[15] = tested on: Bacillus cereus; experiment: Antibacterial activity against Bacillus cereus at >128 ug/ml by CLSI protocol based method; assay type: functional, organism-based; in short: as §1
[16] = tested on: Staphylococcus epidermidis; experiment: Antibacterial activity against Staphylococcus epidermidis by CLSI protocol based method; assay type: functional; in short: as §1
[17] = Mus musculus, RAW264.7, 24 h, read-out: IC50

| Compound | viability at 10 µM [1] | IC50 ([2]; raw264.7) | Activity [3] | MIC [4] | MIC [5] | MIC [6] | MIC [7] | Activity [8] | Activity [9] | Activity [10] | MIC [11] | Activity [12] | MIC [13] | MIC [14] | Activity [15] | MIC [16] | IC50 [2, 17] |
| --- | --- | --- | --- | --- | --- | --- | --- | --- | --- | --- | --- | --- | --- | --- | --- | --- | --- |
| COc1c2c(cc3occ(-c4ccc(OCC=C(C)C)cc4)c(=O)c13)OC(C)(C)C=C2 | 68.7% | Not Active | inactive | – | – | – | – | – | – | – | – | – | – | – | – | – | – |
| CC(C)=CCc1c2c(c(O)c3c(=O)c(-c4ccc(O)cc4O)coc13)C=CC(C)(C)O2 | 75.5% | Not Active | – | – | – | – | – | – | – | – | – | – | – | – | – | – | – |
| COc1c2c(cc3occ(-c4ccc(OCC=C(C)C)cc4O)c(=O)c13)OC(C)(C)C=C2 | – | – | inactive | 128 µg/mL (≈ 295 µM) | inactive | inactive | inactive | inactive | inactive | inactive | inactive | inactive | inactive | inactive | inactive | 128 µg/mL (≈ 295 µM) | – |
| COc1cc(-c2coc3cc4c(c(O)c3c2=O)C=CC(C)(C)O4)c(OC)cc1OCC=C(C)C | 60.1% | Not Active | inactive | 128 µg/mL (≈ 276 µM) | inactive | inactive | inactive | inactive | inactive | – | inactive | inactive | 128 µg/mL (≈ 276 µM) | inactive | inactive | 128 µg/mL (≈ 276 µM) | – |
| CC(C)=CCc1c2c(c(O)c3c(=O)c(-c4ccc(O)cc4)coc13)C=CC(C)(C)O2 [WARANGALONE] | 86.5% | – | – | – | – | – | – | – | – | – | – | – | – | – | – | – | 8.5 µM |
| C=CC(C)(C)c1cc(-c2coc3cc4c(c(O)c3c2=O)C=CC(C)(C)O4)ccc1O | 61.1% | Not Active | inactive | 64 µg/mL (≈ 158 µM) | 64 µg/mL (≈ 158 µM) | inactive | 128 µg/mL (≈ 316 µM) | inactive | – | – | inactive | – | 128 µg/mL (≈ 316 µM) | 64 µg/mL (≈ 158 µM) | – | 128 µg/mL (≈ 316 µM) | – |
| COc1c2c(cc3occ(-c4ccc(OCC=C(C)C)c(O)c4)c(=O)c13)OC(C)(C)C=C2 | 64.5% | Not Active | inactive | 128 µg/mL (≈ 295 µM) | inactive | inactive | inactive | inactive | inactive | – | inactive | inactive | 128 µg/mL (≈ 295 µM) | inactive | inactive | 128 µg/mL (≈ 295 µM) | – |
| CC(C)=CCOc1ccc(-c2coc3cc(OCC=C(C)C)cc(O)c3c2=O)cc1 | 72.2% | Not Active | inactive | 128 µg/mL (≈ 315 µM) | inactive | inactive | inactive | inactive | inactive | – | inactive | inactive | 128 µg/mL (≈ 315 µM) | inactive | inactive | 128 µg/mL (≈ 315 µM) | – |
| CC(C)=CCC1=C(O)c2c(occ(-c3ccc(O)c(O)c3)c2=O)C(CC=C(C)C)(CC=C(C)C)C1=O | – | – | – | 4 µg/mL (≈ 8.15 µM) | 2 µg/mL (≈ 4.08 µM) | 128 µg/mL (≈ 261 µM) | 16 µg/mL (≈ 32.6 µM) | – | – | – | 128 µg/mL (≈ 261 µM) | – | 128 µg/mL (≈ 261 µM) | 32 µg/mL (≈ 65.2 µM) | – | 4 µg/mL (≈ 8.15 µM) | – |
| C=CC(C)(C)c1cc(-c2coc3cc4c(c(OC)c3c2=O)C=CC(C)(C)O4)c(O)cc1O | – | – | – | 8 µg/mL (≈ 18.4 µM) | 32 µg/mL (≈ 73.6 µM) | 128 µg/mL (≈ 295 µM) | 128 µg/mL (≈ 295 µM) | – | – | inactive | 128 µg/mL (≈ 295 µM) | – | inactive | 8 µg/mL (≈ 18.4 µM) | – | 128 µg/mL (≈ 295 µM) | – |
| CC1(C)C=Cc2c(c(CCO)c3occ(-c4ccc(O)c(O)c4)c(=O)c3c2O)O1 | 68.2% | Not Active | inactive | – | 32 µg/mL (≈ 80.7 µM) | inactive | 128 µg/mL (≈ 323 µM) | – | – | inactive | 128 µg/mL (≈ 323 µM) | – | inactive | – | – | 128 µg/mL (≈ 323 µM) | – |
| CC(C)=CCC1=C(O)c2c(occ(-c3ccc(O)cc3O)c2=O)C(CC=C(C)C)(CC=C(C)C)C1=O | 75.5% | Not Active | – | – | – | – | – | – | – | – | – | – | – | – | – | – | – |
| CC(C)=CCOc1ccc2c(c1)O[C@@H]1Oc3cc4c(c(O)c3C(=O)[C@]21O)C=CC(C)(C)O4 | 65.3% | Not Active | inactive | 32 µg/mL (≈ 73.3 µM) | 64 µg/mL (≈ 147 µM) | inactive | 128 µg/mL (≈ 293 µM) | inactive | – | inactive | inactive | – | inactive | 32 µg/mL (≈ 73.3 µM) | – | 128 µg/mL (≈ 293 µM) | – |
| CC(C)=CCc1c(O)c(CC=C(C)C)c2occ(-c3ccc(O)c(O)c3)c(=O)c2c1O | 90.2% | – | – | 32 µg/mL (≈ 75.7 µM) | 16 µg/mL (≈ 37.9 µM) | 128 µg/mL (≈ 303 µM) | 16 µg/mL (≈ 37.9 µM) | – | – | – | 128 µg/mL (≈ 303 µM) | – | 128 µg/mL (≈ 303 µM) | 16 µg/mL (≈ 37.9 µM) | – | 128 µg/mL (≈ 303 µM) | 14.3 µM |
| COc1cc(O)c2c(=O)c(-c3ccc(OCC=C(C)C)cc3)coc2c1 | 65.3% | Not Active | inactive | 128 µg/mL (≈ 363 µM) | inactive | inactive | inactive | inactive | inactive | inactive | inactive | inactive | inactive | inactive | inactive | 128 µg/mL (≈ 363 µM) | – |
| CN[C@H](CC(C)C)C(=O)N[C@H]1C(=O)N[C@@H](CC(N)=O)C(=O)N[C@H]2C(=O)N[C@H]3C(=O)N[C@H](C(=O)N[C@H](C(=O)O)c4cc(O)cc(O)c4-c4cc3ccc4O)[C@H](O)c3ccc(c(Cl)c3)Oc3cc2cc(c3O[C@@H]2O[C@H](CO)[C@@H](O)[C@H](O)[C@H]2O[C@H]2C[C@](C)(N)[C@H](O)[C@H](C)O2)Oc2ccc(cc2Cl)[C@H]1O [VANCOMYCIN] | – | – | – | 0.25 µg/mL (≈ 0.173 µM) | 0.25 µg/mL (≈ 0.173 µM) | – | 0.25 µg/mL (≈ 0.173 µM) | – | – | – | – | – | – | 0.125 µg/mL (≈ 0.0863 µM) | – | 0.25 µg/mL (≈ 0.173 µM) | – |
| CC(C)=CCc1c2c(c(O)c3c(=O)c4c(oc5cc(O)ccc54)oc13)C=CC(C)(C)O2 | 79.2% | Not Active | inactive | 128 µg/mL (≈ 306 µM) | inactive | inactive | inactive | inactive | inactive | – | inactive | inactive | 128 µg/mL (≈ 306 µM) | 128 µg/mL (≈ 306 µM) | – | 128 µg/mL (≈ 306 µM) | – |
| COc1ccc2c(c1)c(CC(=O)O)c(C)n2C(=O)c1ccc(Cl)cc1 [INDOMETHACIN] | – | – | – | – | – | – | – | – | – | – | – | – | – | – | – | – | 62.9 µM |
| COc1c2c(cc3c1C(=O)[C@]1(O)c4ccc(OCC=C(C)C)cc4O[C@@H]1O3)OC(C)(C)C=C2 | 64.4% | Not Active | inactive | 32 µg/mL (≈ 71 µM) | 64 µg/mL (≈ 142 µM) | inactive | 128 µg/mL (≈ 284 µM) | inactive | – | inactive | inactive | – | inactive | 32 µg/mL (≈ 71 µM) | – | 128 µg/mL (≈ 284 µM) | – |
| GENTAMICIN | – | – | – | – | – | – | – | – | – | – | 0.25 µg/mL | – | – | – | – | – | – |
